Results from publication PMC11247637 (ACS Medicinal Chemistry Letters, 2024).
Blank lines part the entries; values can stand above or below the compound they belong to.

Assays:
[1] = target: T1, MUS81-EME1 heterodimer (MUS81 residues 246-551; EME1 residues 246-570) (Homo sapiens, UniProt Q96NY9); test: Surface plasmon resonance; assay type: binding; conditions: SPR affinity; for increase in affinity: compared with 5
T1 sequence (Q96NY9 246-551): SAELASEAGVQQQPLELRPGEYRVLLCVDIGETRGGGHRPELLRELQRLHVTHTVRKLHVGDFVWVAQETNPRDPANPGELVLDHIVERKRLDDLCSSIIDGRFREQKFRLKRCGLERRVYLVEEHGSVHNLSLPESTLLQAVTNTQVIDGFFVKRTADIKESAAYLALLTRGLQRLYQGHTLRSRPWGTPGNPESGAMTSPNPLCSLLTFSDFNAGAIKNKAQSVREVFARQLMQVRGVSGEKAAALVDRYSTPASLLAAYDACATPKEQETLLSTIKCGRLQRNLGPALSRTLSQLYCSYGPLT
T1 sequence (Q96AY2 246-570 partner limits assumed): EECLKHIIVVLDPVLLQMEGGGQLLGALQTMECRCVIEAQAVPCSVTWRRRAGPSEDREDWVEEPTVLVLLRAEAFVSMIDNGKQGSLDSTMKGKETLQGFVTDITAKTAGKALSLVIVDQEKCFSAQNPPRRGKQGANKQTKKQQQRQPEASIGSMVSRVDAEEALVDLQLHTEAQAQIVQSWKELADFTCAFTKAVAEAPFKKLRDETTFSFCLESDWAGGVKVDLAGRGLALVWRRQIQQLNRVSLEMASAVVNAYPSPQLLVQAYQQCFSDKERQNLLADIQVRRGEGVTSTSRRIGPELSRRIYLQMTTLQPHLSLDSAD
Summary of the method: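 Kd values for binding to MUS81-EME1 were measured by SPR. Affinities are the geometric mean with geometric standard deviation of at least three determinations.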

[2] = target: T2, Full length MUS81-EME1 (Homo sapiens, UniProt Q96NY9); test: MUS81-EME1 biochemical enzyme-inhibition assay; conditions: for improvement in biochemical activity (IC50): compared with pyrimidinone 15; for improvement in biochemical activity: compared to 18
T2 sequence (Q96NY9 1-551): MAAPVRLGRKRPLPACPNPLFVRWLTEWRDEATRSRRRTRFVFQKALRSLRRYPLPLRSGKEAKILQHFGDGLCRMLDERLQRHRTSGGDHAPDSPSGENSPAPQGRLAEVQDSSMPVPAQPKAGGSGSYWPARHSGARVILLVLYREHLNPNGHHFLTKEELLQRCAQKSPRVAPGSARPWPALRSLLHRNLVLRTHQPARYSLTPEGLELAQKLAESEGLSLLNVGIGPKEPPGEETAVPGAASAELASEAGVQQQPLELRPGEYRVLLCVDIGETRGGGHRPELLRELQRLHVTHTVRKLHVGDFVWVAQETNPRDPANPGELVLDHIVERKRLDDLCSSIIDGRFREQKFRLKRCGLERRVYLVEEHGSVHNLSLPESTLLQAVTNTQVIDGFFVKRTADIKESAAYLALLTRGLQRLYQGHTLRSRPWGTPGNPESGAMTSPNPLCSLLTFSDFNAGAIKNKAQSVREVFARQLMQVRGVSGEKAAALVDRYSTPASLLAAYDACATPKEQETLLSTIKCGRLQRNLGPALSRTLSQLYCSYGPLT
T2 sequence (Q96AY2 1-570 partner): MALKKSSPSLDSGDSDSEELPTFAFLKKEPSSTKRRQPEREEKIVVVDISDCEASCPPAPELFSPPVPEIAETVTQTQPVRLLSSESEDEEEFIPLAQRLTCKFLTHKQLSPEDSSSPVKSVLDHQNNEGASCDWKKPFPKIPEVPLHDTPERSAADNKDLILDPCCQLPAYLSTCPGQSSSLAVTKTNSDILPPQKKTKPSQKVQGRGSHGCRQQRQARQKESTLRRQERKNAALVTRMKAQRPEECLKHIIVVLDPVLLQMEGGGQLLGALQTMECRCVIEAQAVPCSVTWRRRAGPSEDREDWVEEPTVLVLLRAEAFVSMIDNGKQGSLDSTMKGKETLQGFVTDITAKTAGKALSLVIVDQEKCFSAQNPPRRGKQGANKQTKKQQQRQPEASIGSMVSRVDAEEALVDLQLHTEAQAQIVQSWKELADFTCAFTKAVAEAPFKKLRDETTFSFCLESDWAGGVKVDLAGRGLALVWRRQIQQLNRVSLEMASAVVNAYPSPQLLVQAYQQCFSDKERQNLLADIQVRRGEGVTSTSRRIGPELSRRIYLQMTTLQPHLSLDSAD
Summary of the method: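 LE was calculated as 1.37 × pIC50/HAC and LLE as pIC50 − LogD. LogD was measured by shake-flask partition between octanol and water at pH 7.4. IC50 values are the geometric mean ± SEM of at least three determinations.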

[3] = Metabolic stability in rat hepatocytes; assay type: in vitro ADME
Summary of the method: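 Intrinsic clearance was measured in rat hepatocyte incubations and expressed as μL/min/1 × 10^6 cells.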

[4] = target: safety panel of 22 common off-targets, comprising enzymes, receptors and ion channels (e.g., COX2, PDEs, INSR, GABA, NMDA, CaV-L); test: Eurofins SafetyScreen panel of 22 common off-targets; assay type: biochemical; conditions: read-out: IC50 against safety panel off-targets

increase in potency ([1]; compared with methyl ester 1): ~20 fold
Structure (SMILES): O=C(O)c1nc(-c2ccccc2)nc(O)c1O [Compound 5]

drop in potency ([1]; compared with acid 5): ~20 fold
Structure (SMILES): Cc1nc(C(=O)O)c(O)c(=O)[nH]1 [Compound 6]

increase in affinity [1]: ~2 fold
Structure (SMILES): O=C(O)c1nc(-c2ccc(Cl)cc2)nc(O)c1O [Compound 10]

increase in affinity [1]: ~2 fold
Structure (SMILES): O=C(O)c1nc(-c2ccc(Br)cc2)nc(O)c1O [Compound 11]

increase in affinity [1]: ~2 fold
Structure (SMILES): O=C(O)c1nc(-c2ccc3ccccc3c2)[nH]c(=O)c1O [Compound 12]

improvement in biochemical activity (IC50) [2]: ~2 fold
Structure (SMILES): O=C(O)c1nc(-c2ccc(N3CCNCC3)cc2)[nH]c(=O)c1O [Compound 17]

improvement in biochemical activity (IC50) [2]: approximately 3 fold
Structure (SMILES): O=C(O)c1cn(-c2ccc(-c3ccccc3)cc2)cc(O)c1=O [Compound 18]

improvement in biochemical activity [2]: approximately 2 fold | rHep Clint [3]: 11 μL/min/1 × 10^6 cells
Structure (SMILES): O=C(O)c1cn(-c2ccc(-c3ccc(C(=O)N4CCNCC4)cc3)cc2)cc(O)c1=O [Compound 23]

improvement in biochemical activity [2]: approximately 2 fold | rHep Clint [3]: 10 μL/min/1 × 10^6 cells
Structure (SMILES): N#Cc1cc(-c2ccc(C(=O)N3CCNCC3)cc2)ccc1-n1cc(O)c(=O)c(C(=O)O)c1 [Compound 24]
IC50 [4]: > 100 µM
